A selection: hits, their analogues and other compounds. The true share with any hit is near 4.5%.
OX1R antag-1 – antagonists of human orexin 1 receptor (OX1R); Orexin/Hypocretin receptor type 1 (Homo sapiens), O43613; OX1R-expressing cells, FRET antagonist read-out; inhibition, % at 6.6 µM; 1.8% of 330,000 active; AID 485270, 2010; in the data active means inhibition mostly above about 38%, no sharp cut-off; inactive means mostly below about 40%;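 further: 0% = agonist challenge alone and 100% = reference antagonist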
OX1R antag-2 – OX1R (HCRTR1) antagonists, primary screen, fluorescence, CHO/OX1R cells, Fluo-8 calcium, orexin A; Orexin/Hypocretin receptor type 1 (Homo sapiens), O43613; Fluo-8 calcium fluorescence; inhibition, % at 5 µM; 0.43% of 330,000 active;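 active means inhibition above its plate's threshold, mean inhibition of all tested compounds on the plate plus 3 SD, cut at about 37% in these data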;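 further: 0% = orexin A challenge wells and 100% = SB-334867-A antagonist wells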
CHO parental Ca – ATP-evoked calcium signal inhibitors, parental CHO, primary screen, counter-screen for OX1R antagonist project, cell-based, fluorescence, Fluo-8 calcium dye; AID 463079, 2010; inhibition, % at 5.6 µM; parental CHO-K1, ATP-induced calcium, Fluo-8 fluorescence; 0.63% of 330,000 active;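 active means inhibition above that plate's mean sample inhibition plus 3 SD, cut at about 26% in these data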;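 further: 0% = ATP-challenged DMSO wells and 100% = DMSO wells without ATP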
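Assay system – parental CHO cells · Reagent – ATP stimulus · Detection – intracellular calcium via Fluo-8 no-wash fluorescent dye · Evaluation – percent inhibition of ATP-evoked calcium rise, normalized to controls · Controls – ATP wells versus no-ATP DMSO wells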
TAAR1 ag – human TAAR1 agonists, primary screen, Fluo-8 calcium fluorescence, CHO RD-HGA16 cells; Trace amine-associated receptor 1 (Homo sapiens), Q96RJ0; vehicle wells 0%, saturating PEA agonist 100%; activation, % at 3 µM; 0.99% of 360,000 active; AID 624467, 2012;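 active means activation above the mean activation of all test compounds in the run plus 3 SD, cut at about 38% in these data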
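System: CHO RD-HGA16 cells carrying human TAAR1 plus Gα16; Incubation: 17-24 h seeding, 75 min 37 °C dye, 30 min RT; Measured by: Fluo-8 fluorescence, 5 s baseline then 140 s kinetic read; Control set: DMSO and PEA EC100; Replication: single well for each compound.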
TAAR1 antagonist – human TAAR1 antagonists, primary screen, Fluo-8 calcium fluorescence, CHO RD-HGA16 cells; Trace amine-associated receptor 1 (Homo sapiens), Q96RJ0; antagonist; inhibition, % at 3 µM; 1.5% of 360,000 active; AID 624466, 2012;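 active means inhibition above a per-plate cutoff, the mean inhibition of test compounds on that plate plus 3 SD, cut at about 49% in these data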;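 further: 0% = DMSO plus EC80 beta-PEA response and 100% = DMSO alone without agonist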
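Test system: CHO RD-HGA16 cells bearing hTAAR1 | Reagent: β-PEA, EC80 | Compound dosing: 3 µM, single point | Schedule: Dye loading 75 min at 37 °C, then 30 min room temperature | Signal: Calcium fluorescence with Fluo-8 | Evaluation: Percent inhibition of PEA-evoked calcium signal, max/basal emission ratio | Control set: DMSO-only wells and EC80 β-PEA-stimulated wells | Repeats: Singlicate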
GPR7 antag – GPR7 receptor antagonists, primary screen, cell-based, fluorescence, single concentration; Neuropeptides B/W receptor type 1 (Homo sapiens), P48145; GPR7-expressing cells, fluorescence antagonist assay; inhibition, % at 4.4 µM; 1.1% of 290,000 active; AID 1861, 2009; in the data active means inhibition above about 16%, passing the limit was not always enough;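 further: cells stimulated with the agonist NPW; 0% = agonist with vehicle and 100% = vehicle without agonist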
Target sequence (P48145 whole entry, looked up): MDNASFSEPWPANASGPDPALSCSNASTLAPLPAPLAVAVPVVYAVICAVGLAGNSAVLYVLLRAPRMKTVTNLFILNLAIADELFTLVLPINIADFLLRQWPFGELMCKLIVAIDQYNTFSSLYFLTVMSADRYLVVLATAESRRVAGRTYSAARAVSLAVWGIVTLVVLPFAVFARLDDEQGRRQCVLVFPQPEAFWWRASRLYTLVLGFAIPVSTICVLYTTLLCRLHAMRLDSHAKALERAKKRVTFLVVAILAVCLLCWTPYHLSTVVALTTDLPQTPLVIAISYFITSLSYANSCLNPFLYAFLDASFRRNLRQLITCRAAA
Numbers without * were called inactive; · = not tested or not shown.

SMILES	OX1R antag-1	OX1R antag-2	CHO parental Ca	TAAR1 ag	TAAR1 antagonist	GPR7 antag
O=C1N=C(N2C=CC(=C3C=CNC=C3)C=C2)/C(=C/N=NC(=O)c2ccccc2)S1	80*	-12	1	3	1	-5
COCCn1c(C)cc(C(=O)CN2C(=O)NC3(CCCCCC3)C2=O)c1C	30*	-11	-2	10	6	·
N#C/C(=C/c1ccc(Sc2nc3ccccc3[nH]2)o1)c1cccc(Br)c1	80*	19	29	7	40	-12
COC(=O)[C@]12CCCCC=C1N(Cc1ccc3c(c1)OCO3)C(=O)[C@H](CC(=O)NCC1CCCCC1)C2	·	·	·	6	50*	·
Cc1cccc(NS(=O)(=O)c2ccc(NC(=O)CN(c3cc([N+](=O)[O-])ccc3C)S(C)(=O)=O)cc2)c1	14	15	20	2	6	66*
Cn1nnnc1SCC(=O)Nc1cc(C(F)(F)F)ccc1N1CCOCC1	12	-18	-15	-1	-10	-1
CN(C)S(=O)(=O)c1ccc(/C(O)=C2/C(=O)C(=O)N(CCCN3CCOCC3)C2c2ccncc2)cc1 (centres undefined)	73*	-3	8	-1	-16	·
CCOCCCNC(=O)C(c1ccc(OC)cc1)N(Cc1cccs1)C(=O)c1ccccn1 (centres undefined)	0	-9	-4	18	50*	-15
CC(=O)c1cc2c(cc1NC(=O)CSc1ncccn1)OCO2	·	·	·	0	-2	·
CCCn1c(SCCC(=O)O)nc2ccccc21	24	-10	0	2	-9	-13
CC(C)(C)Cc1c(-c2ccccc2)nc2ccc(Cl)cn12	·	·	·	3	13	·
Cc1cccc(C(=O)Nc2oc(-c3ccccc3)cc2C#N)c1	45	-7	-8	5	49*	2
O=C(Cc1ccc([N+](=O)[O-])cc1)N/N=C/c1ccc([N+](=O)[O-])o1	30	12	7	3	-10	-10
FC(F)(F)c1nc2cc3nc4ccccc4[nH]c3cc2n1	54*	-9	-8	3	-2	-12
CC1=C(C(=O)OCc2ccccc2)C(c2ccc(C)o2)C2=C(CCCC2=O)N1 (centres undefined)	17	-21	-13	-2	-1	3
CCN(CCNCC(O)COCc1ccc(Cl)cc1)c1cccc(C)c1 (centres undefined)	2	-22	-4	40*	19	8
CC1CC(C)(C)Nc2ccc(OC(=O)c3ccco3)cc21 (centres undefined)	69*	-8	-4	6	-15	0
O=[N+]([O-])c1cc(S(=O)(=O)O)cc([N+](=O)[O-])c1NN(c1ccccc1)c1ccccc1	16	-7	-7	2	1	1
COc1ccc(C)cc1NC(=O)COC(=O)c1c(C)nn(-c2ccccc2)c1C	30*	37	-1	2	18	·
CCCc1c(-c2ccc(OC)cc2)ncn1CCc1ccccc1OC	·	·	·	15	27	·
Cc1nn(-c2ccccc2)c2c1C(O)n1c(nc3ccccc31)S2 (centres undefined)	21	-21	-18	17	50*	8
CC(=O)Nc1ccc(Nc2ncnc3c2cnn3-c2cccc(C)c2)cc1	21	-29	-12	29	28	10
C#Cc1ccc([C@@H]2C=C(C(=O)NCc3ccccc3)O[C@H](OCc3ccc(CO)cc3)C2)cc1	10	-6	-3	9	51*	-9
COc1ccccc1NC(=S)NCc1ccc2c(c1)OCO2	-2	-16	-5	0	5	7
CCCN1CCCC[C@H]1C(=O)Nc1c(C)cccc1C	9	-2	7	0	-1	·
C=CCn1c(O)c2ccc(C(=O)N=NC(=O)COc3ccccc3F)cc2c1O	58*	-15	-16	1	5	·

Screening data (PubChem BioAssay)
